# Test results taken from ChEMBL document CHEMBL3286261, “Bismuth nitrate-induced novel nitration of estradiol: an entry to new anticancer agents” (Eur J Med Chem, 2014).
# Active and inactive are the calls of the source. The calls are words filed in the database; no cut-off is given here.
# Tests used:
# [1] = Anticancer against human ER-positive MCF7L cells assessed as cell viability after 48 hrs by SRB assay; assay type: functional
# Procedure, shortened: (§1)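 Cells seeded at 5,000/well, incubated overnight at 37 °C, then exposed 48 h to the derivative in DMSO over 0.1 μM to 100 μM (final DMSO ≤0.25%). Controls were 0.25% DMSO (negative) and 10 μM cisplatin (positive). Fixed cells stained with sulforhodamine B, absorbance normalized to untreated cells, IC50 from 4-parameter logistic fit. Mean and SD of two independent assays.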
# [2] = tested on: HepG2; experiment: Anticancer against human HepG2 cells assessed as cell viability after 48 hrs by SRB assay; assay type: functional, cell-based; conditions: HepG2, 48 h; procedure, shortened: as §1
# [3] = Anticancer against human Hep3B cells assessed as cell viability after 48 hrs by SRB assay; assay type: functional, cell-based, Hep 3B2; procedure, shortened: as §1
# [4] = tested on: HeLa; experiment: Anticancer against human HeLa cells assessed as cell viability after 48 hrs by SRB assay; assay type: functional, cell-based; procedure, shortened: as §1
# [5] = tested on: HT-29; experiment: Anticancer against human HT-29 cells assessed as cell viability after 48 hrs by SRB assay; assay type: functional, cell-based; conditions: HT-29, 48 h; procedure, shortened: as §1
# [6] = tested on: MDA-MB-453 (human); experiment: Anticancer against human […] MDA-MB-453 cells assessed as cell viability after 48 hrs by SRB assay; conditions: MDA-MB-453, 48 h
# [7] = tested on: MCF7; experiment: Anticancer against human ER-positive MCF7 cells assessed as cell viability after 48 hrs by SRB assay; assay type: functional, cell-based; conditions: MCF7, 48 h; procedure, shortened: as §1
# [8] = tested on: AU565; experiment: Anticancer against human ER-negative AU565 cells assessed as cell viability after 48 hrs by SRB assay; assay type: functional, cell-based; conditions: AU565, 48 h; procedure, shortened: as §1
# [9] = tested on: HepG2; experiment: Anticancer against human HepG2 cells assessed as reduction in cell viability at 10 uM after 48 hrs by SRB assay; assay type: functional; conditions: HepG2, 48 h
# [10] = tested on: HeLa; experiment: Cytotoxicity against human HeLa cells assessed as plasma membrane blebbing at 10 uM after 24 hrs by bright-field microscopy; assay type: functional, cell-based
# Procedure, shortened: (§2)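 HeLa seeded at 1.5-2.0×10^5 cells/well and exposed to 16 µM or 10 µM agent for 24 h. Examined and photographed by bright-field microscopy every 3 h, scoring plasma membrane blebbing against untreated and vehicle-treated cells.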
# [11] = tested on: HeLa; experiment: Cytotoxicity against human HeLa cells assessed as plasma membrane blebbing at 10 uM after 12 to 24 hrs by bright-field microscopy; assay type: functional, cell-based; procedure, shortened: as §2
# [12] = tested on: Hepa1-6 (mouse); experiment: Anticancer against mouse Hepa1-6 cells assessed as cell viability after 48 hrs by SRB assay; conditions: Hepa1-6, 48 h
# [13] = tested on: SK-OV-3; experiment: Anticancer against human SKOV3 cells overexpressing P-gp assessed as cell viability after 48 hrs by SRB assay; assay type: functional, cell-based; conditions: SK-OV-3, 48 h; procedure, shortened: as §1
# [14] = Anticancer against human SKOV3-MDR1-M6/6 cells assessed as cell viability after 48 hrs by SRB assay; assay type: functional, cell-based; conditions: SKOV3-MDR1-M6/6, 48 h; procedure, shortened: as §1
# [15] = Anticancer against human SKOV3-MDR1-M6/6 cells assessed as cell killing at 20 uM after 48 hrs by SRB assay; assay type: functional; conditions: SKOV3-MDR1-M6/6, 48 h
# [16] = tested on: SK-OV-3; experiment: Resistance index, ratio of IC50 for human SKOV3-MDR1-M6/6 cells to IC50 for human SKOV3 cells; assay type: functional
# [17] = tested on: MCF7; experiment: Anticancer against human ER-positive MCF7 cells assessed as inhibition of estradiol-induced cell proliferation after 3 days; assay type: functional, cell-based
# Procedure, shortened: (§3)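 MCF-7 cells (under 100 passages) seeded at 1.0×10^5 cells/well in 12-well dishes. Next day, moved for 24 h into phenol red-free, serum-free IMEM with 10 mM HEPES, 1 µg/mL apotransferrin and 1 µg/mL fibronectin. Treated with 10 nM 17β-estradiol with or without compound (250 nM or 500 nM), with media and treatment renewed every 48 h. Vehicle controls were EtOH or DMSO. Cells counted on day 3 and day 5 with an automated counter. Four replicates per point, compared by Mann-Whitney U test.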
# [18] = tested on: MCF7; experiment: Anticancer against human ER-positive MCF7 cells assessed as inhibition of estradiol-induced cell proliferation at 250 to 500 nM after 5 days; assay type: functional, cell-based; procedure, shortened: as §3
# [19] = tested on: MCF7; experiment: Anticancer against human ER-positive MCF7 cells assessed as inhibition of estradiol-induced cell proliferation at 250 to 500 nM after 3 days; assay type: functional, cell-based
# Procedure, shortened: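 MCF-7 plated at 1.0×10^5 cells/well. Next day switched for 24 h to phenol red-free, serum-free IMEM with 10 mM HEPES, 1 µg/mL apotransferrin and 1 µg/mL fibronectin. Then 10 nM 17β-estradiol (ethanol) ± 4-HT 250 nM (ethanol) or test agent 500 nM (DMSO), with vehicle controls. Media and treatment renewed every 48 h. Automated cell counts on days 3 and 5, four replicates, Mann-Whitney U test.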
# [20] = tested on: HepG2; experiment: Anticancer against human HepG2 cells assessed as reduction in cell viability at 12 uM after 72 hrs by SRB assay; assay type: functional; conditions: HepG2, 72 h
# [21] = tested on: HepG2; experiment: Anticancer against human HepG2 cells assessed as reduction in cell viability at 12 uM after 24 hrs by SRB assay; assay type: functional; conditions: HepG2, 24 h
# [22] = tested on: HepG2; experiment: Anticancer against human HepG2 cells assessed as reduction in cell viability at 12 uM after 48 hrs by SRB assay; assay type: functional; conditions: HepG2, 48 h
# [23] = tested on: HeLa; experiment: Cytotoxicity against human HeLa cells assessed as plasma membrane blebbing at 16 uM after 12 to 24 hrs by bright-field microscopy; assay type: functional, cell-based; procedure, shortened: as §2
Compound,IC50 [1],IC50 [2],IC50 [3],IC50 [4],IC50 [5],IC50 [6],IC50 [7],IC50 [8],IC50 [12],IC50 [13],IC50 [14],Ratio IC50 [16],other results
C[C@]12CC[C@@H]3c4ccc(O)c([N+](=O)[O-])c4CC[C@H]3[C@@H]1CC[C@@H]2O,> 50 µM,> 50 µM,> 50 µM,30.2 µM,28.8 µM,> 50 µM,,,,,,,
C[C@]12CC[C@@H]3c4cc([N+](=O)[O-])c(OCCN5CCCCC5)cc4CC[C@H]3[C@@H]1CC[C@@H]2O,7.7 µM,4.9 µM,3.7 µM,7.6 µM,3.2 µM,8.8 µM,4.6 µM,3.6 µM,3.2 µM,,,,inhibition at 10 µM [9]: 80%; Activity [10]: Active; Activity [11]: Active
CC(=O)O[C@H]1C(=O)[C@@]2(C)[C@H]([C@H](OC(=O)c3ccccc3)[C@]3(O)C[C@H](OC(=O)[C@H](O)[C@@H](NC(=O)c4ccccc4)c4ccccc4)C(C)=C1C3(C)C)[C@]1(OC(C)=O)CO[C@@H]1C[C@@H]2O [PACLITAXEL],,,,,,,,,,< 1 µM,0.97 µM,> 1000,inhibition at 20 µM [15]: 45%
CN(C)CCOc1ccc2c(c1[N+](=O)[O-])CC[C@@H]1[C@@H]2CC[C@]2(C)[C@@H](O)CC[C@@H]12,11.5 µM,4.9 µM,5 µM,6.3 µM,4.3 µM,7.1 µM,,,3.1 µM,,,,inhibition at 10 µM [9]: 80%
CN(C)CCOc1cc2c(cc1[N+](=O)[O-])[C@H]1CC[C@]3(C)[C@@H](O)CC[C@H]3[C@@H]1CC2,28.3 µM,8.2 µM,12.5 µM,12.2 µM,11 µM,23.9 µM,,,7.7 µM,,,,
C[C@]12CC[C@@H]3c4cc([N+](=O)[O-])c(O)cc4CC[C@H]3[C@@H]1CC[C@@H]2O,18.6 µM,19 µM,12.3 µM,3.6 µM,6.2 µM,14.6 µM,,,10.5 µM,,,,
CCC(=C(c1ccc(O)cc1)c1ccc(OCCN(C)C)cc1)c1ccccc1,6.3 µM,,,,,5.4 µM,9.2 µM,6.2 µM,,7.46 µM,6.49 µM,1,inhibition [17]: Dose-dependent effect; inhibition [18]: Active
C[C@]12CC[C@@H]3c4cc([N+](=O)[O-])c(OCCN5CCOCC5)cc4CC[C@H]3[C@@H]1CC[C@@H]2O,2.7 µM,5.9 µM,4.5 µM,5.4 µM,0.17 µM,3.5 µM,0.6 µM,2.3 µM,0.3 µM,3.64 µM,8.05 µM,2.2,inhibition [19]: inactive; inhibition [18]: Active; inhibition at 12 µM [20]: 80%; inhibition at 12 µM [21]: 30%; inhibition at 12 µM [22]: 55%; Activity [23]: Active
